These results are taken from paper PMC4133170 (Biochimica et biophysica acta, 2014).

Experiment [1] relates to LRP1. Description: Western blot of LRP1 expression in hCMEC/D3 cells. The experiment is classed as cell-based, human. To be noted: 24 h, 100 nM monomeric Aβ40 or 50 nM Aβ42 oligomers, n = 3. The method, boiled down: (§1)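 hCMEC/D3 cells (1 × 10⁶ per 100 mm dish) grown to 70% confluence, then given 24 h of control media, 100 nM Aβ40 monomer, 50 nM Aβ42 oligomer or both. Lysed in RIPA with protease inhibitors; 25 μg protein on 8% Bis-Tris/MOPS gel, nitrocellulose, 2% BSA block. Overnight primary: LRP1 1:1500, RAGE 1:200, GAPDH 1:3000. HRP secondary 1:5000; bands quantified; three independent blots.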
(Immunoblotting shows a protein as a band on a membrane.)

In experiment [2] the test system is hCMEC/D3 cells. Briefly: MTT cytotoxicity assay. Type of experiment: cell-based, human. (Tetrazolium dyes change colour on reduction, which living cells bring about.)
Experiment [3] concerns RAGE. Description: Western blot of RAGE expression in hCMEC/D3 cells. The experiment is classed as cell-based, human. The settings on record: 24 h, 100 nM monomeric Aβ40 or 50 nM Aβ42 oligomers, n = 3. The method, boiled down:
as §1

The test system of experiment [4] is LRP1. The settings on record: in vivo administration of 100 μg over 26 h, FVB wild type mice; cited from earlier work.

Take “Aβ40 monomer: synthetic Aβ40 peptide (AnaSpec), HFIP film dissolved in media and used immediately”: the “reduction of LRP1 expression” value in experiment [1] is “not observed”. In experiment [2] (24 h treatment with 250 nM Aβ40 monomer, mean of n = 3 independent experiments), the “decrease in viability of hCMEC/D3 (MTT)” value is given as 14–17%. The “MTT assay result versus control” value in experiment [2] (24 h treatment, Aβ40 monomers at 50 and 100 nM, n = 3) is “comparable to control treated cells”. The “alteration in RAGE protein expression” value in experiment [3] is given as “did not show any significant alterations”.
For “Aβ42 monomers: human sequence Aβ42 monomers administered in vivo in a cited study”, in experiment [4], the “LRP1 expression in brain tissue” value is “significant reduction in LRP1 expression”.
